Results published in ChEMBL document CHEMBL4177701, “A novel series of enoyl reductase inhibitors targeting the ESKAPE pathogens, Staphylococcus aureus and Acinetobacter baumannii” (Bioorg Med Chem, 2018).
Values after ≈ are worked out from the molar mass of the structure shown. Active and inactive are the calls of the source. The calls are words filed in the database; no cut-off is given here.

Legend:
Staphylococcus aureus [1] = assay: Antibacterial activity against Staphylococcus aureus RN4220 by microbroth dilution method; type: functional
Outline: (§1)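 Broth microdilution MIC; reported value is mean of at least two runs, within two-fold experimental uncertainty.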

Staphylococcus aureus [2] = assay: Antibacterial activity against Staphylococcus aureus RN4220 over-expressing FabI by microbroth dilution method; type: functional; outline: as §1
Acinetobacter baumannii [3] = assay: Synergistic antibacterial activity against Acinetobacter baumannii 2208 ATCC 19606 assessed as colistin MIC by checkerboard method; type: functional; settings: ATCC 19606 = CIP 70.34 = JCM 6841 2208
Escherichia coli [4] = assay: Antibacterial activity against Escherichia coli BW25113 harboring TolC deletion mutant by microbroth dilution method; type: functional; outline: as §1
[5] = Competitive inhibition of Acinetobacter baumannii 2208 ATCC 19606 FabI using crotonyl-CoA as substrate in presence of NADPH/NADH after 10 mins by fluorescence assay; set-up: species or system Acinetobacter baumannii ATCC 19606 = CIP 70.34 = JCM 6841
Acinetobacter baumannii [6] = assay: Antibacterial activity against Acinetobacter baumannii 2208 ATCC 19606 by microbroth dilution method; type: functional; settings: ATCC 19606 = CIP 70.34 = JCM 6841 2208
Outline: (§2)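 Microbroth dilution MIC; each value is the mean of at least two runs, within two-fold experimental uncertainty.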

[7] = target: T1, Enoyl-[acyl-carrier-protein] reductase [NADPH] FabI (Staphylococcus aureus, UniProt Q6GI75); assay: Competitive inhibition of Staphylococcus aureus subsp. aureus Rosenbach ATCC 43300 FabI using crotonyl-CoA as substrate in presence of NADPH/NADH after 10 mins by fluorescence assay
T1 sequence (Q6GI75 whole entry): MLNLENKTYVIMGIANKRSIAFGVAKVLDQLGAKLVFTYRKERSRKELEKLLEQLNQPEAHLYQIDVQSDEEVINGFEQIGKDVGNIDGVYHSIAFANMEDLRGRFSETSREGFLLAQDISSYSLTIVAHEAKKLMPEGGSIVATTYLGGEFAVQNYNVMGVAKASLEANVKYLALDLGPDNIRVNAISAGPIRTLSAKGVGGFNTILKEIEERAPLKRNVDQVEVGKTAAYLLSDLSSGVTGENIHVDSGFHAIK

[8] = target: T2, Enoyl-[acyl-carrier-protein] reductase [NADPH] FabI (Staphylococcus aureus) (UniProt Q6GI75); assay: Binding affinity to Staphylococcus aureus subsp. aureus Rosenbach ATCC 43300 FabI by SPR assay
T2 sequence (whole entry): T1 sequence (Q6GI75 whole entry)

[9] = test system: Acinetobacter baumannii ATCC 19606 = CIP 70.34 = JCM 6841; assay: Binding affinity to Acinetobacter baumannii 2208 ATCC 19606 FabI by SPR assay
[10] = Inhibition of Acinetobacter baumannii 2208 ATCC 19606 FabI using crotonyl-CoA as substrate in presence of NADPH/NADH after 10 mins by fluorescence assay; set-up: species or system Acinetobacter baumannii ATCC 19606 = CIP 70.34 = JCM 6841
Outline: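 AbFabI, 200 nM, in 50 mM MES/100 mM NaCl with 200 μM NADH, 0.1 mg/mL BSA and 0.01% triton. Reaction started with 300 μM crotonyl-CoA. NADH fluorescence read at 340/460 nm. Compounds tested at 0.4 nM–200 μM. Initial 10-min slopes were compared with a DMSO no-compound control. At least two independent experiments, each in duplicate; two-fold uncertainty.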

Staphylococcus aureus [11] = assay: Antibacterial activity against Staphylococcus aureus Newman by microbroth dilution method; type: functional; outline: as §2
Staphylococcus aureus [12] = assay: Antibacterial activity against methicillin-resistant Staphylococcus aureus subsp. aureus Rosenbach ATCC 43300 by microbroth dilution method; type: functional; outline: as §1
Escherichia coli [13] = assay: Antibacterial activity against Escherichia coli BW25113 mutant by microbroth dilution method; type: functional; outline: as §1
[14] = target: T1, Enoyl-[acyl-carrier-protein] reductase [NADPH] FabI; assay: Inhibition of Staphylococcus aureus subsp. aureus Rosenbach ATCC 43300 FabI using crotonyl-CoA as substrate in presence of NADPH/NADH after 10 mins by fluorescence assay
Outline: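 SaFabI enzyme, 300 nM, in 50 mM MES/100 mM NaCl with 200 μM NADPH, 0.1 mg/mL BSA, 0.01% triton; started with 400 μM crotonyl-CoA. NADPH fluorescence at 340/460 nm. Compounds 0.4 nM–200 μM. Slopes over first 10 min compared with DMSO control for % inhibition. At least two independent experiments, each in duplicate. Two-fold experimental uncertainty.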

Acinetobacter baumannii [15] = assay: Synergistic antibacterial activity against Acinetobacter baumannii 2208 ATCC 19606 assessed as fractional inhibitory concentration in presence of colistin by checkerboard method; type: functional, ATCC 19606 = CIP 70.34 = JCM 6841 2208
Acinetobacter baumannii [16] = assay: Synergistic antibacterial activity against Acinetobacter baumannii 2208 ATCC 19606 in presence of colistin by checkerboard method; type: functional; settings: ATCC 19606 = CIP 70.34 = JCM 6841 2208

SMILES: CC[C@H]1OC(=O)[C@H](C)[C@@H](O[C@H]2C[C@@](C)(OC)[C@@H](O)[C@H](C)O2)[C@H](C)[C@@H](O[C@@H]2O[C@H](C)C[C@H](N(C)C)[C@H]2O)[C@](C)(O)C[C@@H](C)C(=O)[C@H](C)[C@@H](O)[C@]1(C)O
- Activity (Staphylococcus aureus [1]): Active
- Activity (Staphylococcus aureus [2]): Active

SMILES: CC(=O)Nc1ccc(/C=C/C(=O)N2CCC(c3ccccc3)C2)cn1 (racemic)
- MIC (Acinetobacter baumannii [3]): 3.1 µg/mL
- MIC (Escherichia coli [4]): 12.5 µg/mL (≈ 37.3 µM)
- Ki [5]: 0.2 µM
- MIC (Acinetobacter baumannii [6]): > 200 µg/mL
- Ki [7]: 0.4 µM
- Activity [8]: Active
- Activity [9]: Active
- MIC (Staphylococcus aureus [1]): > 200 µg/mL
- IC50 [10]: 0.47 µM
- MIC (Staphylococcus aureus [11]): > 200 µg/mL
- MIC (Staphylococcus aureus [12]): > 200 µg/mL
- MIC (Staphylococcus aureus [2]): > 200 µg/mL

SMILES: COc1ccccc1C1CCN(C(=O)Cc2ccc(NC(C)=O)cc2)C1 (racemic)
- Ki [5]: > 50 µM
- MIC (Acinetobacter baumannii [6]): > 200 µg/mL
- Ki [7]: > 37.1 µM
- Activity [8]: Active
- Activity [9]: Active
- MIC (Escherichia coli [13]): > 200 µg/mL
- IC50 [14]: > 100 µM
- IC50 [10]: > 100 µM
- MIC (Staphylococcus aureus [12]): > 200 µg/mL
- MIC (Staphylococcus aureus [2]): > 200 µg/mL

SMILES: COc1ccc(C2CCN(C(=O)/C=C/c3ccc(NC(C)=O)nc3)C2)cc1 (racemic)
- Ki [5]: > 100 µM
- MIC (Acinetobacter baumannii [6]): > 200 µg/mL
- Ki [7]: 1.3 µM
- Activity [8]: Active
- Activity [9]: Active
- MIC (Escherichia coli [13]): > 200 µg/mL
- IC50 [14]: 3.6 µM
- IC50 [10]: > 200 µM
- MIC (Staphylococcus aureus [2]): > 200 µg/mL

SMILES: O=C(Cc1cccc(F)c1F)N1CCC(c2ccc3c(c2)OCO3)C1 (racemic)
- Ki [5]: 6.9 µM
- MIC (Acinetobacter baumannii [6]): > 200 µg/mL
- Ki [7]: 2 µM
- Activity [8]: Active
- Activity [9]: Active
- MIC (Escherichia coli [13]): > 200 µg/mL
- MIC (Staphylococcus aureus [1]): > 200 µg/mL
- IC50 [10]: 13.7 µM
- MIC (Staphylococcus aureus [12]): > 200 µg/mL

SMILES: CC(=O)Nc1ccc(/C=C/C(=O)N2CCC(c3ccccn3)C2)cn1 (racemic)
- MIC (Acinetobacter baumannii [3]): 0.39 µg/mL
- FIC (Acinetobacter baumannii [15]): 1
- MIC (Escherichia coli [4]): > 200 µg/mL
- Ki [5]: 3.6 µM
- MIC (Acinetobacter baumannii [6]): > 200 µg/mL
- Ki [7]: 10.5 µM
- Activity [8]: Active
- Activity [9]: Active
- MIC (Escherichia coli [13]): > 200 µg/mL
- MIC (Staphylococcus aureus [1]): > 200 µg/mL
- IC50 [10]: 7.1 µM
- MIC (Staphylococcus aureus [11]): > 200 µg/mL
- MIC (Staphylococcus aureus [12]): > 200 µg/mL
- MIC (Acinetobacter baumannii [16]): 100 µg/mL

SMILES: CC(C)S(=O)(=O)c1ccc(CC(=O)N2CCC(c3ccc4c(c3)OCO4)C2)cc1 (racemic)
- Ki [5]: > 50 µM
- MIC (Acinetobacter baumannii [6]): > 200 µg/mL
- Ki [7]: > 37.1 µM
- Activity [8]: Active
- Activity [9]: Active
- MIC (Escherichia coli [13]): > 200 µg/mL
- IC50 [14]: > 100 µM
- IC50 [10]: > 100 µM
- MIC (Staphylococcus aureus [12]): > 200 µg/mL
- MIC (Staphylococcus aureus [2]): > 200 µg/mL

SMILES: COc1ccc(C2CCN(C(=O)Cc3ccccc3Cl)C2)cc1 (racemic)
- MIC (Escherichia coli [4]): > 200 µg/mL
- Ki [5]: > 100 µM
- MIC (Acinetobacter baumannii [6]): > 200 µg/mL
- Ki [7]: 4.6 µM
- Activity [8]: Active
- Activity [9]: Active
- MIC (Staphylococcus aureus [1]): > 200 µg/mL
- IC50 [10]: > 200 µM
- MIC (Staphylococcus aureus [12]): > 200 µg/mL

SMILES: CN(C)[C@@H]1C(O)=C(C(N)=O)C(=O)[C@@]2(O)C(O)=C3C(=O)c4c(O)cccc4[C@@](C)(O)[C@H]3C[C@@H]12
- Activity (Staphylococcus aureus [1]): Active
- Activity (Staphylococcus aureus [2]): Active

SMILES: O=C(Cc1ccccc1F)N1CCC(c2ccc3c(c2)OCO3)C1 (racemic)
- Ki [5]: 16 µM
- MIC (Acinetobacter baumannii [6]): > 200 µg/mL
- Ki [7]: 1 µM
- Activity [8]: Active
- Activity [9]: Active
- MIC (Escherichia coli [13]): > 200 µg/mL
- IC50 [10]: 32 µM
- MIC (Staphylococcus aureus [12]): > 200 µg/mL
- MIC (Staphylococcus aureus [2]): > 200 µg/mL

SMILES: CC(=O)Nc1ccc(CC(=O)N2CCC(c3ccc4c(c3)OCO4)C2)cc1 (racemic)
- Ki [5]: > 50 µM
- MIC (Acinetobacter baumannii [6]): > 200 µg/mL
- Ki [7]: > 37.1 µM
- Activity [8]: Active
- Activity [9]: Active
- MIC (Escherichia coli [13]): > 200 µg/mL
- IC50 [14]: > 100 µM
- IC50 [10]: > 100 µM
- MIC (Staphylococcus aureus [12]): > 200 µg/mL
- MIC (Staphylococcus aureus [2]): > 200 µg/mL
